Results reported in ChEMBL document CHEMBL1140016, “Arylpropanolamines: selective beta3 agonists arising from strategies to mitigate phase I metabolic transformations” (Bioorg Med Chem Lett, 2007).

Columns and labels:
[1] = molecular target: T1, Beta-3 adrenergic receptor (Homo sapiens, UniProt P13945); assay: Displacement of [125I]iodocyanopindolol from cloned human adrenergic beta-3 receptor expressed in CHO cells; format: cell-based
Target sequence in this assay (P13945 whole entry): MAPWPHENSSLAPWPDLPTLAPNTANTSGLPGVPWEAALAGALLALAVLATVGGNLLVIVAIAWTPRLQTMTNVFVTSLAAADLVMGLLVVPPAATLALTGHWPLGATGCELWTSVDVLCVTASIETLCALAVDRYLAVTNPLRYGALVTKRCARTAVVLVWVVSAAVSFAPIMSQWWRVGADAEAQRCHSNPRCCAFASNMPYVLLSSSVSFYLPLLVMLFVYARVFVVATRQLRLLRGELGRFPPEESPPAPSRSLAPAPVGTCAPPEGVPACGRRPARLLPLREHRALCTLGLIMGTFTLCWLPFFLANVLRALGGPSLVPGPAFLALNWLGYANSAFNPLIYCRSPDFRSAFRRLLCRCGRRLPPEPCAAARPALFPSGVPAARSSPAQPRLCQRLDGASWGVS

[2] = molecular target: T1, Beta-3 adrenergic receptor; assay: Intrinsic activity at human cloned adrenergic beta3 receptor expressed in CHO cells assessed as cAMP accumulation relative to isoproterenol; format: functional, cell-based
Target sequence in this assay (P13945 whole entry, looked up): as the sequence (P13945 whole entry) above

[3] = molecular target: Beta-1 adrenergic receptor (Homo sapiens, UniProt P08588); assay: Displacement of [125I]iodocyanopindolol from human cloned adrenergic beta-1 receptor expressed in CHO cells; format: cell-based
Homo sapiens [4] = species on record: Homo sapiens; assay: Selectivity ratio of Ki for human adrenergic beta-1 receptor to Ki for human adrenergic beta-3 receptor
Homo sapiens [5] = species on record: Homo sapiens; assay: Selectivity ratio of Ki for adrenergic beta2 receptor Ki for adrenergic beta-3 receptor
[6] = molecular target: Beta-2 adrenergic receptor (Homo sapiens, UniProt P07550); assay: Displacement of [125I]iodocyanopindolol from human cloned adrenergic beta-2 receptor expressed in CHO cells; format: cell-based
African green monkey [7] = assay: Effect on potassium levels in African green monkey serum at 0.1 mg/kg, iv; format: functional, Chlorocebus sabaeus; design: unit not given beside the values
In short: (§1)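 Single iv dose given to ketamine-sedated African green monkeys, either 0.1 or 0.5 mg/kg as the line states. Three read-outs were recorded after dosing: change in serum free fatty acids (β3 lipolysis), change in serum K+ (a decrease is β2-mediated) and change in heart rate (β1/β2 tachycardia). Changes were tested for significance at P < 0.05.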

African green monkey [8] = assay: Effect on tachycardia in African green monkey assessed as change in heart rate at 0.1 mg/kg, iv; format: functional, Chlorocebus sabaeus; in short: as §1
African green monkey [9] = assay: Effect on African green monkey assessed as change in free fatty acid level at 0.1 mg/kg, iv; format: functional, Chlorocebus sabaeus; in short: as §1
African green monkey [10] = assay: Effect on lipolysis in iv dosed African green monkey; format: functional; settings: Chlorocebus sabaeus
In short: (§2)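 Compounds were given iv to ketamine-sedated African green monkeys across a range of doses. Lipolysis ED50 (mg/kg) came from the rise in serum free fatty acids. Onset doses were the lowest doses giving a statistically significant rise in heart rate (β1) or fall in serum K+ (β2). Each margin is the onset dose divided by the lipolysis ED50.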

African green monkey [11] = assay: Ratio of serum potassium concentration to ED50 for lipolysis in African green monkey; format: functional, Chlorocebus sabaeus; in short: as §2
African green monkey [12] = assay: Ratio of effect on tachycardia to ED50 for lipolysis in African green monkey; format: functional, Chlorocebus sabaeus; in short: as §2
African green monkey [13] = assay: Effect on free fatty acid level in African green monkey serum at 0.5 mg/kg, iv; format: functional, Chlorocebus sabaeus; in short: as §1
African green monkey [14] = assay: Effect on African green monkey serum assessed as potassium concentration at 0.5 mg/kg, iv; format: functional, Chlorocebus sabaeus; in short: as §1
African green monkey [15] = assay: Effect on tachycardia in African green monkey assessed as change in heart rate at 0.5 mg/kg, iv; format: functional, Chlorocebus sabaeus; in short: as §1
[16] = molecular target: Beta-1 adrenergic receptor (Cavia porcellus) (UniProt B0FL73); assay: Intrinsic activity at adrenergic beta-1 receptor in spontaneously beating guinea pig atria assessed as acceleration in contraction relative to isoproterenol
Sequence of Beta-1 adrenergic receptor (Cavia porcellus) (B0FL73 1-467): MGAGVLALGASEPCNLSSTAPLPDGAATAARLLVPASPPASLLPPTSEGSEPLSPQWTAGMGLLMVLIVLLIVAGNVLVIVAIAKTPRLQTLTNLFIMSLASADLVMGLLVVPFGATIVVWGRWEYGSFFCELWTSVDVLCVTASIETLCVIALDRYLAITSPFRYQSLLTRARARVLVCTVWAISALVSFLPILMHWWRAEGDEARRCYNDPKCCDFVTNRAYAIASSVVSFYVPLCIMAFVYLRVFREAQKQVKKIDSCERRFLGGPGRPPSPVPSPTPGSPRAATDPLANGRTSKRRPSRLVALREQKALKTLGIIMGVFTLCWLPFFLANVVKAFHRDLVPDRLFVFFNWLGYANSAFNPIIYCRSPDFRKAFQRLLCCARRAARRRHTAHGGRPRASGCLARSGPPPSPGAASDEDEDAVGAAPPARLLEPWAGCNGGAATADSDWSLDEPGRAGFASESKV

Sequence of Beta-2 adrenergic receptor (P07550 whole entry): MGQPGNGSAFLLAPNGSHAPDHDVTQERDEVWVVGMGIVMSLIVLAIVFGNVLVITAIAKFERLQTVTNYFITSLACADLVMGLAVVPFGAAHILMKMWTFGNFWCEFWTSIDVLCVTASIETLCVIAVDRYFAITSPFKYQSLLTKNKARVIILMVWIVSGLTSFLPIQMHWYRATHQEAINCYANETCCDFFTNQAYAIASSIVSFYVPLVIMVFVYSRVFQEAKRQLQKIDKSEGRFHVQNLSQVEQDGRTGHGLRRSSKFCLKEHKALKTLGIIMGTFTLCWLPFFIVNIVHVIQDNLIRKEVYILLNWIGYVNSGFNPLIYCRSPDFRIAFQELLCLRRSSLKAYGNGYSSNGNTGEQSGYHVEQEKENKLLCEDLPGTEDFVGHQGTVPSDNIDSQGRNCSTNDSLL
Sequence of Beta-1 adrenergic receptor (P08588 whole entry): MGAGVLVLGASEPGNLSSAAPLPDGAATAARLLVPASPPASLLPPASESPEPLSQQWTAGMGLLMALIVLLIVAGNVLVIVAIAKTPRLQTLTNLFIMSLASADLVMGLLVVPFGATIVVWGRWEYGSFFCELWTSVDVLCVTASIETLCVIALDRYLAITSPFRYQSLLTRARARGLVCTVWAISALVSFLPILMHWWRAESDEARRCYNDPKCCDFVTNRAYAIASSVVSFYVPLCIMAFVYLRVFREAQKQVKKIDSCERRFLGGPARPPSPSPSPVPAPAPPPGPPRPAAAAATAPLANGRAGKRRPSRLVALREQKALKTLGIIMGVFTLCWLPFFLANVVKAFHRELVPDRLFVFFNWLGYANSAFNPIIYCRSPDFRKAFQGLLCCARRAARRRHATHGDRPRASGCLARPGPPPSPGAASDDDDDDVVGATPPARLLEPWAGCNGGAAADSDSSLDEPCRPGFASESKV

Row | Structure (SMILES) | Ki [1] | Intrinsic activity [2] | Ki [3] | Ratio Ki (Homo sapiens [4]) | Ratio Ki (Homo sapiens [5]) | Ki [6] | Activity (African green monkey [7]) | Activity (African green monkey [8]) | Activity (African green monkey [9]) | ED50 (African green monkey [10]) | Ratio (African green monkey [11]) | Ratio (African green monkey [12]) | Activity (African green monkey [13]) | Activity (African green monkey [14]) | Activity (African green monkey [15]) | Intrinsic activity [16]
1 | CS(=O)(=O)Nc1cc([C@@H](O)CNC(c2ccc(OC(F)F)cc2)c2ccc(OC(F)F)cc2)ccc1O | – | – | – | – | – | – | – | – | – | 0.08 mg/kg | >60 | 6 | – | – | – | –
2 | COc1ccc([C@@H](Cc2cccc(Cl)c2)NC[C@@H](O)Cc2ccc(O)c(NS(C)(=O)=O)c2)cc1OC | 6 nM | 68% | – | 52 | 13 | – | -0.55 | 6 | 0.92 | – | – | – | – | – | – | –
3 | COc1ccc([C@H](CCc2ccccc2)NC[C@H](O)Cc2ccc(O)c(NS(C)(=O)=O)c2)cc1OC | 9 nM | 84% | 1000 nM | 111 | 43 | 390 nM | -0.25 | 29 | 0.95 | – | – | – | – | – | – | –
4 | CCOP(=O)(OCC)c1ccc(NC(=O)[C@@](C)(NC[C@H](O)c2ccc(O)c(NS(C)(=O)=O)c2)c2ccc(OC)cc2)cc1 | – | – | – | – | – | – | – | – | – | 0.1 mg/kg | >25 | >25 | – | – | – | –
5 | COc1ccc([C@@H](Cc2ccccc2)NC[C@@H](O)Cc2ccc(O)c(NS(C)(=O)=O)c2)cc1OC | 6 nM | 86% | 2600 nM | – | – | 66 nM | -0.08 | 24 | 1.06 | 0.009 mg/kg | >55 | 3 | – | – | – | 60%

More lines, main results first:

Row | Ki [1] | Intrinsic activity [2] | Ki [3] | Ratio Ki (Homo sapiens [4]) | Ratio Ki (Homo sapiens [5]) | Ki [6] | Structure (SMILES) | Activity (African green monkey [7]) | Activity (African green monkey [8]) | Activity (African green monkey [9]) | ED50 (African green monkey [10]) | Ratio (African green monkey [11]) | Ratio (African green monkey [12]) | Activity (African green monkey [13]) | Activity (African green monkey [14]) | Activity (African green monkey [15]) | Intrinsic activity [16]
6 | 12 nM | 89% | 1050 nM | 88 | 10 | 120 nM | COc1ccc([C@H](CCc2ccc(Cl)cc2)NC[C@H](O)Cc2ccc(O)c(NS(C)(=O)=O)c2)cc1OC | -0.32 | 32 | 0.87 | – | – | – | – | – | – | –
7 | 1700 nM | 24% | – | – | – | – | COc1ccc(C(NC[C@H](O)c2ccc(O)c(NS(C)(=O)=O)c2F)c2ccc(OC)cc2)cc1 | – | – | – | – | – | – | 0.39 | -0.49 | 4 | –
8 | – | 107% | – | – | – | – | CS(=O)(=O)Nc1cc([C@@H](O)CN[C@H](Cc2ccccc2)c2ccc(OC(F)F)cc2)ccc1O | 0.08 | 26 | 1.05 | 0.03 mg/kg | >25 | 3 | – | – | – | –
